Values after ≈ are worked out from the molar mass of the structure shown.
How the values were obtained:
[1] = Inhibition of wild-type Acinetobacter baumannii DNA topoisomerase-4 mediated supercoiled pBR322 DNA relaxation by ethidium bromide based agarose gel electrophoresis
[2] = Inhibition of wild-type Escherichia coli DNA topoisomerase-4 mediated supercoiled pBR322 DNA relaxation by ethidium bromide based agarose gel electrophoresis
Staphylococcus aureus [3] = test: Antibacterial activity against Staphylococcus aureus ATCC 29213 by CLSI broth microdilution method; type: functional
Escherichia coli [4] = test: Antibacterial activity against wild-type Escherichia coli ATCC 25922 by CLSI broth microdilution method; type: functional
Pseudomonas aeruginosa [5] = test: Antibacterial activity against Pseudomonas aeruginosa ATCC 27853 by CLSI broth microdilution method; type: functional
[6] = Inhibition of wild-type Escherichia coli DNA gyrase supercoiling activity using relaxed pBR322 DNA as substrate by ethidium bromide based agarose gel electrophoresis
[7] = Inhibition of wild-type Acinetobacter baumannii DNA gyrase supercoiling activity using relaxed pBR322 DNA as substrate by ethidium bromide based agarose gel electrophoresis
[8] = Inhibition of wild-type Pseudomonas aeruginosa DNA gyrase supercoiling activity using relaxed pBR322 DNA as substrate by ethidium bromide based agarose gel electrophoresis
[9] = Inhibition of wild-type Pseudomonas aeruginosa DNA topoisomerase-4 mediated supercoiled pBR322 DNA relaxation by ethidium bromide based agarose gel electrophoresis
Staphylococcus aureus [10] = test: Antibacterial activity against Staphylococcus aureus by CLSI broth microdilution method; type: functional
Enterococcus faecium = test: Antibacterial activity against multi-drug resistant Enterococcus faecium by CLSI broth microdilution method; type: functional
Enterococcus faecalis = test: Antibacterial activity against Enterococcus faecalis by CLSI broth microdilution method; type: functional
Streptococcus agalactiae = test: Antibacterial activity against Streptococcus agalactiae by CLSI broth microdilution method; type: functional
Streptococcus pneumoniae = test: Antibacterial activity against Streptococcus pneumoniae by CLSI broth microdilution method; type: functional
Streptococcus pyogenes = test: Antibacterial activity against Streptococcus pyogenes by CLSI broth microdilution method; type: functional
Escherichia coli [11] = test: Antibacterial activity against Escherichia coli by CLSI broth microdilution method; type: functional
Citrobacter freundii = test: Antibacterial activity against Citrobacter freundii by CLSI broth microdilution method; type: functional
Enterobacter cloacae = test: Antibacterial activity against fluoroquinolone/carbapenem-resistant Enterobacter cloacae by CLSI broth microdilution method; type: functional
Klebsiella pneumoniae = test: Antibacterial activity against Klebsiella pneumoniae by CLSI broth microdilution method; type: functional
Pseudomonas aeruginosa [12] = test: Antibacterial activity against fluoroquinolone/carbapenem-resistant Pseudomonas aeruginosa by CLSI broth microdilution method; type: functional
Acinetobacter baumannii = test: Antibacterial activity against multi-drug resistant Acinetobacter baumannii by CLSI broth microdilution method; type: functional
Serratia marcescens = test: Antibacterial activity against Serratia marcescens by CLSI broth microdilution method; type: functional
Rattus norvegicus [13] = test: Dose normalized AUC in Wistar rat at 10 mg/kg, iv by LC-MS/MS analysis; type: ADME, organism-based; conditions: in vivo
In short: (§1)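 Rats dosed iv at 10 mg/kg or 1 mg/kg. Dose-normalized AUC (μg·h/(mL·dose)) and its unbound counterpart derived via fraction unbound. Clearance, unbound clearance, Vdss and half-life also derived.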

Rattus norvegicus [14] = test: Dose normalized unbound AUC in Wistar rat at 10 mg/kg, iv by LC-MS/MS analysis; type: ADME, organism-based; conditions: in vivo; in short: as §1
[15] = Clearance in Wistar rat at 10 mg/kg, iv by LC-MS/MS analysis; type: ADME, organism-based; conditions: in vivo; in short: as §1
Rattus norvegicus [16] = test: Unbound clearance in Wistar rat at 10 mg/kg, iv by LC-MS/MS analysis; type: ADME, organism-based; conditions: in vivo
In short: (§2)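 Rats received a single intravenous dose of 10 or 1 mg/kg depending on the compound. Clearance, unbound clearance, Vdss, terminal half-life and dose-normalized AUC were derived from plasma exposure, with unbound fraction (fu) reported for this species.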

[17] = Volume of distribution at steady state in Wistar rat at 10 mg/kg, iv by LC-MS/MS analysis; type: ADME, organism-based; conditions: in vivo, read-out: Vdss; in short: as §2
[18] = Terminal half-life in Wistar rat at 10 mg/kg, iv by LC-MS/MS analysis; type: ADME, organism-based; conditions: in vivo, read-out: beta t1/2 (converted); in short: as §1
Canis familiaris = test: Dose normalized AUC in dog at 1 mg/kg, iv by LC-MS/MS analysis; type: ADME, organism-based, Canis lupus familiaris; conditions: in vivo
[19] = Volume of distribution at steady state in dog at 1 mg/kg, iv by LC-MS/MS analysis; type: ADME, organism-based, Canis lupus familiaris; conditions: in vivo, read-out: Vdss
In short: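 Dogs received a single intravenous dose of 1 mg/kg. Clearance, Vdss, terminal half-life and dose-normalized AUC were calculated from plasma concentration data.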

[20] = Half-life in dog at 1 mg/kg, iv by LC-MS/MS analysis; type: ADME, organism-based, Canis lupus familiaris; conditions: in vivo
In short: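 Dogs given 1 mg/kg iv. Clearance (mL/min/kg) and half-life (h) derived from plasma profiles.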

hERG (KCNH2) [21] = molecular target: T1, hERG (KCNH2) (Homo sapiens, UniProt Q12809); test: Inhibition of human ERG assessed as reduction of K+ current at 30 uM
In short: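 hERG K+ channel current reduction measured at 30 μM compound concentration.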

[22] = molecular target: Voltage-gated inwardly rectifying potassium channel KCNH2 (Homo sapiens, UniProt Q12809); test: (§3) Inhibition of human ERG assessed as reduction of K+ current
hERG (KCNH2) [23] = molecular target: T1, hERG (KCNH2); test: as §3; conditions: human
[24] = Cardiotoxicity against human induced pluripotent stem cell-derived cardiomyocytes assessed as free drug concentration causing inhibition of spontaneous rhythm after 5 to 60 mins by Fluo-4 dye based fluorescence assay; type: toxicity; conditions: cardiac muscle cell
In short: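 Spontaneous beating rhythm of human iPSC-derived cardiomyocytes monitored. Reported value is the lowest active concentration, free or total. Free/total conversion corrected for 20% serum in the test solution.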

Cavia porcellus [25] = test: Cardiotoxicity in Dunkin-Hartley guinea pig assessed as free plasma concentration causing effect on QT interval administered as iv at 3 mg/kg for first 20 mins of infusion followed by 10 mg/kg for second 20 mins of infusion followed by 30 mg/kg for third 20 mins of infusion by LC-MS/MS analysis; type: toxicity, organism-based; conditions: in vivo
In short: (§4)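 Anesthetized guinea pigs received 3, 10 and 30 mg/kg iv over three consecutive 20 min periods. MAP, HR and ECG intervals (PR, QRS, RR, QT) recorded continuously. Blood drawn at the end of each period for drug levels. Value is the lowest plasma concentration differing from vehicle-treated animals. Free level uses unbound fraction from rapid equilibrium dialysis of guinea pig plasma.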

Cavia porcellus [26] = test: Cardiotoxicity in Dunkin-Hartley guinea pig assessed as free plasma concentration causing effect on heart rate administered as iv at 3 mg/kg for first 20 mins of infusion followed by 10 mg/kg for second 20 mins of infusion followed by 30 mg/kg for third 20 mins of infusion by LC-MS/MS analysis; type: toxicity, organism-based; conditions: in vivo; in short: as §4
Cavia porcellus [27] = test: Cardiotoxicity in Dunkin-Hartley guinea pig assessed as free plasma concentration causing effect on QRS interval administered as iv at 3 mg/kg for first 20 mins of infusion followed by 10 mg/kg for second 20 mins of infusion followed by 30 mg/kg for third 20 mins of infusion by LC-MS/MS analysis; type: toxicity, organism-based; conditions: in vivo; in short: as §4
[28] = Fraction unbound in Dunkin-Hartley guinea pig plasma administered as iv at 3 mg/kg for first 20 mins of infusion followed by 10 mg/kg for second 20 mins of infusion followed by 30 mg/kg for third 20 mins of infusion by rapid equilibrium dialysis; type: ADME, organism-based, Cavia porcellus

T1 sequence (Q12809 whole entry): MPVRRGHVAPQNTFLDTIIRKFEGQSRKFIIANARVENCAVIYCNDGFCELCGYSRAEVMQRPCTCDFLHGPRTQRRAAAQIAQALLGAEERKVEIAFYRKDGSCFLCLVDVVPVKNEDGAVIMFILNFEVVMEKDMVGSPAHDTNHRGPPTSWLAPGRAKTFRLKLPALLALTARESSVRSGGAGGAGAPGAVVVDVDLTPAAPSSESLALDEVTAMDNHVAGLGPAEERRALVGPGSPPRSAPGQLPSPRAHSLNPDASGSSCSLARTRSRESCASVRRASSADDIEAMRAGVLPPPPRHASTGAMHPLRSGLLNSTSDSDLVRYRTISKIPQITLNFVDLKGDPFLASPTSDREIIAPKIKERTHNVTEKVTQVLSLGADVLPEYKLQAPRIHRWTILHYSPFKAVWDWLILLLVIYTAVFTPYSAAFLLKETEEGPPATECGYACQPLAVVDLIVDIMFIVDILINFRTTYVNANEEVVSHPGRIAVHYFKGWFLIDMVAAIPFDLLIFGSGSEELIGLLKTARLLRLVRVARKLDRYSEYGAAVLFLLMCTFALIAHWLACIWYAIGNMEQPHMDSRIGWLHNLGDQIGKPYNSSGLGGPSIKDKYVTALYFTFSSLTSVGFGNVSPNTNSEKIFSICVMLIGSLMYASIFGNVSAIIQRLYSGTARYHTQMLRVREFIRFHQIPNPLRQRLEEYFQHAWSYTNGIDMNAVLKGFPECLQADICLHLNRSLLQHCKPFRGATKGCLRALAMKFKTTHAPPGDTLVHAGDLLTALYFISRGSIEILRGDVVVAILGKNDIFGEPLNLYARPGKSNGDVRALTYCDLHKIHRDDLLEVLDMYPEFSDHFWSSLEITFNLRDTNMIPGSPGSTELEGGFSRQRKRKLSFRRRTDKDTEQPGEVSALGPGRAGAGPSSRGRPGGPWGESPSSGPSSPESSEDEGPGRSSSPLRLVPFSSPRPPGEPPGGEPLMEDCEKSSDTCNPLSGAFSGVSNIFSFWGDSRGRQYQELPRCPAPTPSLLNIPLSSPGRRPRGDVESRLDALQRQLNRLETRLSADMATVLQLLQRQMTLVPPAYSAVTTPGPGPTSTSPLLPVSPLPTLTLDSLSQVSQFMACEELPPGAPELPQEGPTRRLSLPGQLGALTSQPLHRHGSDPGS
Voltage-gated inwardly rectifying potassium channel KCNH2, sequence (Q12809 whole entry): as above

COc1ccc2ccc(=O)n(C[C@H](N)[C@@H]3CC[C@@H](NCc4ccc5c(n4)NC(=O)CO5)CO3)c2n1
IC50 [1]: 125 nM | IC50 [2]: 30 nM | MIC (Staphylococcus aureus [3]): 0.25 µg/mL (≈ 0.52 µM) | MIC (Escherichia coli [4]): 0.25 µg/mL (≈ 0.52 µM) | MIC (Pseudomonas aeruginosa [5]): 1 µg/mL (≈ 2.08 µM) | IC50 [6]: 125 nM | IC50 [7]: 125 nM | IC50 [8]: 125 nM | IC50 [9]: 30 nM | MIC (Staphylococcus aureus [10]): 0.25 to 2 µg/mL (≈ 0.52 to 4.16 µM) | MIC (Enterococcus faecium): 1 to 16 µg/mL (≈ 2.08 to 33.3 µM) | MIC (Enterococcus faecalis): 1 µg/mL (≈ 2.08 µM) | MIC (Streptococcus agalactiae): 4 µg/mL (≈ 8.32 µM) | MIC (Streptococcus pneumoniae): 0.25 to 8 µg/mL (≈ 0.52 to 16.6 µM) | MIC (Streptococcus pyogenes): ≤ 0.03 µg/mL | MIC (Escherichia coli [11]): 0.5 to 2 µg/mL (≈ 1.04 to 4.16 µM) | MIC (Citrobacter freundii): 1 µg/mL (≈ 2.08 µM) | MIC (Enterobacter cloacae): 2 to 16 µg/mL (≈ 4.16 to 33.3 µM) | MIC (Klebsiella pneumoniae): 8 to 16 µg/mL (≈ 16.6 to 33.3 µM) | MIC (Pseudomonas aeruginosa [12]): 1 to 2 µg/mL (≈ 2.08 to 4.16 µM) | MIC (Acinetobacter baumannii): 1 to 16 µg/mL (≈ 2.08 to 33.3 µM) | MIC (Serratia marcescens): 8 to 16 µg/mL (≈ 16.6 to 33.3 µM) | AUC/dose (Rattus norvegicus [13]): 145 µg·h/mL | fAUC/dose (Rattus norvegicus [14]): 34 µg·h/mL | clearance [15]: 110 mL/min/kg | CL free (Rattus norvegicus [16]): 144 mL/min/kg | Vd [17]: 21 L/kg | half-life [18]: 9.1 h | AUC/dose (Canis familiaris): 376 ng·h/mL | Vd [19]: 2.5 L/kg | half-life [20]: 1.3 h | inhibition at 30 µM (hERG (KCNH2) [21]): 37% | IC50 [22]: 52000 nM | IC20 (hERG (KCNH2) [23]): 13000 nM | Drug uptake(free) [24]: 0.27 to 0.81 µM | Cp(f) (Cavia porcellus [25]): 2700 nM | Cp(f) (Cavia porcellus [26]): 11000 nM | Cp(f) (Cavia porcellus [27]): 2700 nM | fraction unbound at 20 min [28]: 0.54

COc1ccc2ncc(F)c(C[C@H](N)[C@@H]3CC[C@@H](NCc4ccc5c(n4)NC(=O)CO5)CO3)c2n1
IC50 [1]: 125 nM | IC50 [2]: 30 nM | MIC (Staphylococcus aureus [3]): 0.03 µg/mL (≈ 0.0622 µM) | MIC (Escherichia coli [4]): 0.125 µg/mL (≈ 0.259 µM) | MIC (Pseudomonas aeruginosa [5]): 1 µg/mL (≈ 2.07 µM) | IC50 [6]: 125 nM | IC50 [7]: 125 nM | IC50 [8]: 30 nM | IC50 [9]: 30 nM | MIC (Staphylococcus aureus [10]): 0.125 to 0.5 µg/mL (≈ 0.259 to 1.04 µM) | MIC (Enterococcus faecium): 0.063 to 0.5 µg/mL (≈ 0.131 to 1.04 µM) | MIC (Enterococcus faecalis): 0.25 µg/mL (≈ 0.518 µM) | MIC (Streptococcus agalactiae): 2 µg/mL (≈ 4.14 µM) | MIC (Streptococcus pneumoniae): 0.125 to 2 µg/mL (≈ 0.259 to 4.14 µM) | MIC (Streptococcus pyogenes): ≤ 0.03 µg/mL | MIC (Escherichia coli [11]): 0.125 to 0.5 µg/mL (≈ 0.259 to 1.04 µM) | MIC (Citrobacter freundii): 0.25 µg/mL (≈ 0.518 µM) | MIC (Enterobacter cloacae): 0.25 to 4 µg/mL (≈ 0.518 to 8.29 µM) | MIC (Klebsiella pneumoniae): 1 to 4 µg/mL (≈ 2.07 to 8.29 µM) | MIC (Pseudomonas aeruginosa [12]): 1 to 2 µg/mL (≈ 2.07 to 4.14 µM) | MIC (Acinetobacter baumannii): 0.125 to 4 µg/mL (≈ 0.259 to 8.29 µM) | MIC (Serratia marcescens): 1 to 8 µg/mL (≈ 2.07 to 16.6 µM) | AUC/dose (Rattus norvegicus [13]): 194 µg·h/mL | fAUC/dose (Rattus norvegicus [14]): 29 µg·h/mL | clearance [15]: 86 mL/min/kg | CL free (Rattus norvegicus [16]): 573 mL/min/kg | Vd [17]: 25 L/kg | half-life [18]: 8.8 h | AUC/dose (Canis familiaris): 34000 ng·h/mL | Vd [19]: 61 L/kg | half-life [20]: 2.9 h | inhibition at 30 µM (hERG (KCNH2) [21]): 86% | IC50 [22]: 5000 nM | IC20 (hERG (KCNH2) [23]): 1200 nM | Drug uptake(free) [24]: 0.28 µM | Cp(f) (Cavia porcellus [25]): 530 nM | Cp(f) (Cavia porcellus [26]): 530 nM | Cp(f) (Cavia porcellus [27]): 1800 nM | fraction unbound at 20 min [28]: 0.33
